According to PubChem BioAssay AID602174 (The Scripps Research Institute Molecular Screening Center, 2012):

System: MCF7 proliferation, sulforhodamine B absorbance
Experiment: growth effect on ER-positive breast cancer cells – cell-based, absorbance, MCF7, counter-screen for AHR activator project, late-stage follow-up (AID 602174)
Conditions: at 10 µM
Summary of the method: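 Material: MCF7 cell line | Amount: 2,000 MCF7 cells seeded per well | Signal: SRB absorbance, 490 nm with 650 nm background subtracted | Timing: 8–10 day exposure at 37 °C after 24 h attachment | Doses: Single 10 µM test compound dose, renewed with medium every 48 h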

| Structure (SMILES) | proliferation change |
| --- | --- |
| COc1ccc(NC(=O)c2cccc3c(Br)cccc23)cc1 | -59.5% |
| COc1ccccc1NC(=O)c1ccc(C(=O)Nc2ccccc2OC)nc1 | -90.8% |
| Cn1c(C(=O)N2CCC(C(N)=O)CC2)cc2cc(Cl)ccc21 | -49.2% |
| Cc1ccc(-c2cc(-c3cccs3)[nH]n2)c(O)c1 | -98.1% |
| CCOc1ccc(-c2cc(C)n3nc(C(N)=O)cc3n2)cc1 | -20.5% |
| Cc1c(-c2ccn[nH]2)cc(NC(=O)c2ccc(Cl)cc2)c(=O)n1N | -73% |
| CCOC(=O)Cc1cc(-c2ccc(O)cc2)nc2ccc3ccccc3c12 | -84.8% |
| Cc1nc(N)nc(Nc2ccc(Cl)cc2)c1Br | -86.8% |
| Cc1nnc(N2C(=O)c3cccc4c([N+](=O)[O-])ccc(c34)C2=O)s1 | -79% |
| Cc1csc(SCC(=O)Nc2ccc(Cl)cn2)n1 | -63.2% |
